pIC50: −log10 of the molar value. Calls of active or inactive are those of the source. No cut-off for these calls is given here.
Assays:
[1] = target: T1, 17-beta-hydroxysteroid dehydrogenase type 3 (Homo sapiens) (UniProt P37058); assay: Inhibition of 17-beta-HSD3 (unknown origin) expressed in human LNCaP cells using [14C]-4-androstene-3,17-dione as substrate assessed as reduction of [14C]-testosterone level at 0.1 to 1 uM after 1 hr by TLC method; assay type: cell-based
T1 sequence (whole entry): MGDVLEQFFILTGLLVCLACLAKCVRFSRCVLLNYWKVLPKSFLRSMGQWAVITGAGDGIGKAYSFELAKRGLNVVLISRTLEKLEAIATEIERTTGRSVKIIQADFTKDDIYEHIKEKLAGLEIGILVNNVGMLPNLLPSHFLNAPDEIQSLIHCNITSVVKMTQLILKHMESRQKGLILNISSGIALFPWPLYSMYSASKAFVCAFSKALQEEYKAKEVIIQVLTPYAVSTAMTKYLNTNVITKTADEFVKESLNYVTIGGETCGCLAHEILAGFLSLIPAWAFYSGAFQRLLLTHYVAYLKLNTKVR
Procedure, shortened: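 LNCaP cells stably transfected with 17β-HSD3, grown in RPMI-1640 with 10% FBS and hygromycin; hygromycin omitted for assay. 10,000 cells/well plated, incubated 2 days, then 15 nM [14C]-4-androstene-3,17-dione added with inhibitor in DMSO (final 0.05%).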

Androgen receptor [2] = target: T2, Androgen receptor (Homo sapiens, UniProt P10275); assay: Androgenic activity at AR in human LAPC4 cells assessed as cell growth at 0.1 uM after 3 days by MTS method relative to control; assay type: cell-based; settings: 72 h
T2 sequence (P10275 whole entry): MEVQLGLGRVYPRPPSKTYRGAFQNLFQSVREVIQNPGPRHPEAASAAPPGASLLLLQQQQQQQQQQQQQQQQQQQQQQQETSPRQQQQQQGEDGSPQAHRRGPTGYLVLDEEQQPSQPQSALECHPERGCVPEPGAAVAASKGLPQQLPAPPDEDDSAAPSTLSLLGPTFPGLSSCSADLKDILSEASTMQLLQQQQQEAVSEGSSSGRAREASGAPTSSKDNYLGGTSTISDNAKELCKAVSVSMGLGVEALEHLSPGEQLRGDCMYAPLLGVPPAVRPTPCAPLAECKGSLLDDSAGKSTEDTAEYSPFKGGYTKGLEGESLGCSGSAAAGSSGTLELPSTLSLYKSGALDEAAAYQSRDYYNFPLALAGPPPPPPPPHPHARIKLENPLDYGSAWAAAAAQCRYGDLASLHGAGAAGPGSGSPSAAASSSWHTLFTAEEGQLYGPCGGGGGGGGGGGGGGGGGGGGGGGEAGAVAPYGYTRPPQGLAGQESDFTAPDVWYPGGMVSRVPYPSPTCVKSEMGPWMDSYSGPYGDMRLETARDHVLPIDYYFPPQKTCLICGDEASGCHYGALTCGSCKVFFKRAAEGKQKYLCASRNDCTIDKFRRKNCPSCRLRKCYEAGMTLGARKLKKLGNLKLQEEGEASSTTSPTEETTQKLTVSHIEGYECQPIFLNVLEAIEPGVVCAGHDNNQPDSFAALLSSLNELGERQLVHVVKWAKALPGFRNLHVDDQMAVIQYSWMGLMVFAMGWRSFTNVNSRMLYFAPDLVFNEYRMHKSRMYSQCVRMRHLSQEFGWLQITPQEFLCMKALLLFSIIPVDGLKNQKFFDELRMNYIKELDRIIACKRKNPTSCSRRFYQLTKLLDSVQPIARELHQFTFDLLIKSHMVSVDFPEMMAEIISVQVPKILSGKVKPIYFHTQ
Procedure, shortened: (§1)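 LAPC-4 (AR+) cells, cultured in RPMI-1640 with FBS, L-glutamine and insulin, were switched to medium with 5% dextran-coated charcoal treated FBS. 10,000 cells/well, triplicate, were pre-incubated 24 h at 37 °C, then given compound diluted from DMSO stock for 3 days; vehicle DMSO controls. Growth read by MTS, expressed as % proliferation minus basal 100%.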

Androgen receptor [3] = target: T2, Androgen receptor; assay: Androgenic activity at AR in human LAPC4 cells assessed as cell growth at 0.5 uM after 3 days by MTS method relative to control; assay type: cell-based; settings: 72 h; procedure, shortened: as §1
[4] = target: T3, 17-beta-hydroxysteroid dehydrogenase type 3 (Homo sapiens, UniProt P37058); assay: Inhibition of 17-beta-HSD3 (unknown origin) expressed in human LNCaP cells using [14C]-4-androstene-3,17-dione as substrate assessed as reduction of [14C]-testosterone level after 1 hr by TLC method
T3 sequence (P37058 whole entry): T1 sequence (whole entry)

[5] = Metabolic stability in human liver microsomes assessed as parent compound remaining at 10 uM after 1 hr by HPLC-MS analysis; assay type: ADME, microsome; settings: read-out: Stability
Procedure, shortened: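 Human liver microsomes (40 μg) were incubated with 10 μM substrate for 1 h at 37 °C, with or without 10 mM NADPH, in 50 mM Tris plus 10 mM MgCl₂. MeOH-quenched, centrifuged supernatants from 2 assays pooled for HPLC-MS with UV at 190 nm. % remaining = AUC with NADPH / AUC without NADPH × 100; mean of 4 independent experiments.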

Androgen receptor [6] = target: T2, Androgen receptor; assay: Androgenic activity at AR in human LAPC4 cells assessed as cell growth at 1 uM after 3 days by MTS method relative to control; assay type: cell-based; settings: 72 h; procedure, shortened: as §1

In the case of `C[C@]12CC[C@H](O)C[C@H]1CC[C@@H]1[C@@H]2CC[C@@]2(C)C(=O)CC[C@@H]12`, the inhibition [1] was “inactive”.

`C[C@@H]1CN(S(=O)(=O)c2ccccc2C(F)(F)F)[C@@H](C)CN1C[C@]1(O)CC[C@@]2(C)[C@H](CC[C@@H]3[C@@H]2CC[C@@]2(C)C(=O)CC[C@@H]32)C1` showed an Activity (Androgen receptor [2]) of 87.2%, an Activity (Androgen receptor [3]) of 72.3% and a pIC50 [4] of 6.82. The remaining at 1 h, 10 µM [5] was 16.6% and the Activity (Androgen receptor [6]) was 28.2%.

In the case of `C[C@@H]1CN(S(=O)(=O)c2ccccc2C(F)(F)F)[C@@H](C)CN1C` (relative stereo), the inhibition [1] was “inactive”.

For `C[C@]12CC[C@@H](O)C[C@@H]1CC[C@@H]1[C@@H]2CC[C@@]2(C)C(=O)CC[C@@H]12`, the inhibition [1] was “inactive”.

For `C[C@@H]1CN(S(=O)(=O)c2ccccc2C(F)(F)F)[C@@H](C)CN1C[C@@]1(O)CC[C@@]2(C)[C@@H](CC[C@@H]3[C@@H]2CC[C@@]2(C)C(=O)CC[C@@H]32)C1`, the Activity (Androgen receptor [2]) was 76.3%, the Activity (Androgen receptor [3]) was 61.6% and the pIC50 [4] was 5.96. For the same compound, the remaining at 1 h, 10 µM [5] was 29.4% and the Activity (Androgen receptor [6]) was 51%.

Work on `C[C@@H]1CN(S(=O)(=O)c2ccccc2C(F)(F)F)[C@@H](C)CN1C[C@@]1(O)CC[C@@]2(C)[C@@H](CC[C@@H]3[C@@H]2CC[C@]2(C)C(=O)CC[C@@H]32)C1` yielded an Activity (Androgen receptor [2]) of 96%, an Activity (Androgen receptor [3]) of 48% and a pIC50 [4] of 6.96. It also gave an Activity (Androgen receptor [6]) of 33%.

Reference: ChEMBL document CHEMBL4004871, “Impact of androstane A- and D-ring inversion on 17β-hydroxysteroid dehydrogenase type 3 inhibitory activity, androgenic effect and metabolic stability” (Bioorg Med Chem, 2017)
